# In the library only some 5.9% were active in any assay of this set; here they are far more common.
# T cruzi growth-1 – T. cruzi proliferation inhibition. actives 5.9% (n = 77,000). inhibition, % at 8.34 µM. AID 624255. T. cruzi beta-gal in NIH3T3, GalScreen luminescence, 90 h;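 active means mean inhibition above about 93%, with at least 55% of replicates each passing it, limit read from the data, passing the limit was not always enough; inconclusive means only one of those two conditions holds; inactive means neither condition holds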
# Pf Dd2 inh – inhibitors of Plasmodium falciparum Dd2 growth; P. falciparum Dd2 growth, SYBR Green, 72 h; hits give low values; activity change, % at 10 µM; actives 2.3% (n = 94,000); AID 1159554; in the data active means activity change below about -80%; inconclusive means no clear call, values can overlap the other calls
# IDH1 R132H inh – blocks human IDH1 R132H reductase activity. O75874. diaphorase/resazurin fluorescence, 60 min. inhibition, % at 10 µM. actives 0.18% (n = 70,000). AID 624101; in the data active means inhibition above about 34%; inconclusive means no clear call, values can overlap the other calls; inactive means below about 11%;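 further: 0% = DMSO and 100% = no enzyme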
# Target sequence (O75874 whole entry R132H): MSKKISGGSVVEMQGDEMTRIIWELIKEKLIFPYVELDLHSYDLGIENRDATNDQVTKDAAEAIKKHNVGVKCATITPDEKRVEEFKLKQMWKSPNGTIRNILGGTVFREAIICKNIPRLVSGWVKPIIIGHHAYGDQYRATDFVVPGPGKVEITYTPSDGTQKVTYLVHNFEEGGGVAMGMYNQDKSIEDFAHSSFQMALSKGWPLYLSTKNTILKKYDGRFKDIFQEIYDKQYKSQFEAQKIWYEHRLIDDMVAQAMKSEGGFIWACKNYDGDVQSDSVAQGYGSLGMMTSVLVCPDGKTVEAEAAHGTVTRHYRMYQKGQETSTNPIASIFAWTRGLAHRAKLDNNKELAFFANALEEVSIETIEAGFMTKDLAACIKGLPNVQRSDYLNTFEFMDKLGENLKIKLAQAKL
# GASC1 inh – blocks human GASC-1 (KDM4C) demethylase activity; Q9H3R0; GST-KDM4C 2-372, H3K9me3 peptide, LANCE TR-FRET; inhibition, % at 12.5 µM; actives 0.15% (n = 96,000);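 active means mean replicate inhibition above about 25%, with at least 55% of replicates also reaching it, limit read from the data, passing the limit was not always enough; inconclusive means only one of those two conditions met; inactive means neither condition met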
#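 Compound: one test concentration per compound; Material: GST-GASC-1 enzyme fragment 2-372; Amount: GASC-1 enzyme at 10 nM final in reaction; Also added: H3K9me3 peptide substrate, Fe(II), 2-oxoglutarate; Technique: LANCE TR-FRET; Times: 30 min demethylation and 1 h detection at room temperature.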
# T cruzi growth-2 – inhibitors of T. cruzi proliferation. shares compounds with T cruzi growth-1. T. cruzi beta-gal in NIH3T3, GalScreen luminescence, 90 h. inhibition, % at 8.35 µM. actives 72% (n = 5,600). AID 651739;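 active means mean replicate inhibition above about 95% and at least 55% of replicates individually reaching it, limit read from the data; inconclusive means only one of the two criteria is met; inactive means neither criterion is met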
# T cruzi growth-3 – inhibitors of T. cruzi proliferation; inhibition, % at 2.09 µM; shares compounds with T cruzi growth-1; actives 21% (n = 5,600); T. cruzi beta-gal in NIH3T3, GalScreen luminescence, 90 h;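 active means mean inhibition above about 95%, with at least 55% of replicates also reaching it, limit read from the data; inconclusive means meets just one of the two conditions; inactive means meets neither condition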;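 further: plate controls were neutral control median for no effect and positive control median for full effect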
# NIH3T3 tox – kills mouse NIH/3T3 fibroblasts | shares compounds with T cruzi growth-1 | NIH/3T3 viability, CellTiter-Glo ATP luminescence, 90 h | actives 14% (n = 5,600) | cytotoxicity (signal decrease), % at 8.35 µM;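 active means mean signal decrease across replicates above about 35% based on untreated-well scatter, with enough replicates individually passing, limit read from the data; inconclusive means no rule stated though some were filed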;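 further: 0% = median of neutral control wells and 100% = median of positive control wells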
# 3T3 cytotox 2 – NIH/3T3 (mouse) viability loss. shares compounds with T cruzi growth-1. NIH/3T3 viability, CellTiter-Glo ATP luminescence, 90 h. inhibition, % at 24.9 µM. actives 56% (n = 5,600);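 active means mean loss of cell viability signal at or above a set limit, and enough replicates individually reaching it; inconclusive means meets only the mean limit or only the replicate share; inactive means meets neither condition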;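 further: 0% = median of neutral control wells and 100% = median of positive control wells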
# Starred values were filed as active, the others as inactive; ? = inconclusive; / = no result given.
SMILES,T cruzi growth-1,Pf Dd2 inh,IDH1 R132H inh,GASC1 inh,T cruzi growth-2,T cruzi growth-3,NIH3T3 tox,3T3 cytotox 2
Cc1noc(C)c1S(=O)(=O)N(C)C[C@@H]1OCCCC[C@H](C)Oc2ccc(NC(=O)Nc3ccc(C(F)(F)F)cc3)cc2C(=O)N([C@H](C)CO)C[C@@H]1C,104*,-35,/,-1,105*,113*,18,8
CN(C)C(=O)c1cccc(-c2ccc3c(c2)[C@@H]2[C@@H](CCN2C(=O)c2ccccc2F)[C@H](CO)N3)c1,101*,-31,/,0,101*,64,15,-18
Cc1ccc(S(=O)(=O)N(C)C[C@H]2OCCCC[C@H](C)Oc3ccc(NC(=O)Nc4ccccc4)cc3C(=O)N([C@@H](C)CO)C[C@@H]2C)cc1,111*,-83*,1,6,101*,107*,-24,3
Cc1ccc(-c2ccc([C@H]3[C@H]4CN(S(=O)(=O)c5cccc(C)c5)CCCCN4[C@H]3CO)cc2)cc1,86,-2,/,/,/,/,/,/
C[C@H]1CN([C@@H](C)CO)S(=O)(=O)c2ccc(C#CC3CCCC3)cc2O[C@H]1CN(C)Cc1cccnc1,117*,-77,/,2,103*,95,23,104*
C[C@@H]1CCCCO[C@@H](CN(C)C(=O)C2CCCCC2)[C@H](C)CN([C@@H](C)CO)C(=O)c2cc(NC(=O)Nc3cccc4ccccc34)ccc2O1,116*,-2,-2,-1,104*,73,-15,8
O=C(COc1ccc(Br)cc1)Nc1cccc(-c2nc3ccccc3o2)c1,/,/,0,/,/,/,/,/
O=C(/C=C/c1ccccc1)O[C@@H]1C[C@@](O)(C(=O)O)C[C@@H](O)[C@@H]1O,/,/,0,/,/,/,/,/
COc1ccc(-c2nnc(SCC(=O)Nc3cc(OC)ccc3OC)n2-c2ccccc2C)cc1,/,/,0,/,/,/,/,/
Cc1occc1-c1nnc(SCC(=O)Nc2ccccc2[N+](=O)[O-])n1-c1ccccc1,/,/,0,/,/,/,/,/
COc1ccc(S(=O)(=O)N(C)C[C@H]2Oc3ccc(NC(=O)Cn4cnnn4)cc3C(=O)N([C@@H](C)CO)C[C@@H]2C)cc1,100*,-25,-1,0,-13,-14,-6,14
Cc1cc(CNC(=S)Nc2ccc(S(N)(=O)=O)cc2)nn1C,/,/,0,/,/,/,/,/
CC(C)CC#Cc1cnc2c(c1)C(=O)N([C@@H](C)CO)C[C@H](C)[C@@H](CN(C)S(=O)(=O)c1ccccc1)O2,?,-45,-4,-3,102*,72,13,?
C[C@H](CO)N1C[C@H](C)[C@H](CN(C)C(=O)Nc2cccc(C(F)(F)F)c2)OCc2ccccc2-c2c(n(C)c3ccccc23)C1=O,/,-53,/,-3,/,/,/,/
N#C[C@@H]1[C@@H](c2ccc(C#Cc3cccc(F)c3)cc2)[C@@H](CO)N1C(=O)C1CCCC1,100*,-25,/,-1,107*,65,9,64*
COCC(=O)N1CCCCN2[C@H](CO)[C@@H](c3ccc(C#Cc4ccc(OC)cc4)cc3)[C@@H]2C1,108*,-14,/,0,?,6,17,86*
CC(C)(C)[S@](=O)N1Cc2cc(C(=O)N[C@H]3CCN(Cc4ccccc4)C3)nc(-c3cccc(-c4ccncc4)c3)c2[C@@H]1CCO,/,-78,/,-1,/,/,/,/
CCc1cnc(N2[C@@H](C#N)[C@@H](c3ccc(C#Cc4ccccc4F)cc3)[C@@H]2CO)s1,100*,-24,/,-1,90,109*,-18,62*
CCCc1nnc2n1N=C(c1ccc(Br)cc1)CS2,/,/,0,/,/,/,/,/
Cc1ccccc1NC(=O)COc1ccc(C)c([N+](=O)[O-])c1,/,/,0,/,/,/,/,/
CC(=O)Nc1cccc(OCC(=O)N(C)c2ccccc2)c1,/,/,0,/,/,/,/,/
Cc1ccc(S(=O)(=O)N(CC(=O)O)c2ccc(C)c(C)c2)cc1,/,/,1,/,/,/,/,/
N#C[C@H]1[C@H](c2ccc(C#CC3CC3)cc2)[C@H](CO)N1S(=O)(=O)c1ccccc1,101*,-70,/,0,103*,109*,-1,34*
C[C@@H]1CCCCO[C@H](CN(C)S(=O)(=O)c2ccccc2)[C@@H](C)CN([C@@H](C)CO)C(=O)c2cc(NC(=O)Nc3ccc(C(F)(F)F)cc3)ccc2O1,103*,-82*,-1,-1,106*,109*,42*,70*
CCCCCCCCC/C=C/CCCCC(=O)C1C(=O)CCC(O)C1=O (stereo not given),/,/,5,/,/,/,/,/
SMILES,T cruzi growth-1,Pf Dd2 inh,IDH1 R132H inh,GASC1 inh,T cruzi growth-2,T cruzi growth-3,NIH3T3 tox,3T3 cytotox 2
COc1ccccc1NC(=O)C1=C(C)NC2=C(C(=O)CC(c3ccc(OC)c(OC)c3)C2)C1c1ccc(C)o1 (stereo not given),/,/,-1,/,/,/,/,/
CC(C)C#Cc1ccc2c(c1)O[C@@H](CN(C)C(=O)c1ccccc1)[C@H](C)CN([C@@H](C)CO)S2(=O)=O,92,-67,-1,-1,/,/,/,/
Cc1ccc(C(=O)NC(=S)NCc2ccco2)cc1[N+](=O)[O-],/,/,1,/,/,/,/,/
CCCN1[C@H](C(=O)N[C@@H](C)c2ccccc2)[C@@H](CO)[C@@H]2Cn3c(ccc(-c4cccc(F)c4)c3=O)[C@@H]21,108*,/,/,14,97*,63,3,68*
C=C1c2c(Cl)ccc(O)c2C(=O)C2C(=O)[C@]3(O)C(=O)C(C(N)=O)C(=O)[C@@H](N(C)C)[C@@H]3[C@@H](O)C12 (stereo not given in full),/,/,0,/,/,/,/,/
COc1ccccc1C#Cc1ccc2c(c1)[C@@H]1[C@@H](CCN1C(=O)c1cccc(F)c1)[C@H](CO)N2,/,-61,/,-1,/,/,/,/
COC(=O)Cn1c(=O)n(Cc2ccco2)c(=O)c2c3c(sc21)CCCC3,/,/,0,/,/,/,/,/
COc1cccc(S(=O)(=O)N(C)C[C@@H]2Oc3ncc(C#CCC(C)C)cc3C(=O)N([C@@H](C)CO)C[C@H]2C)c1,111*,-54,/,0,107*,85,-1,77*
Cn1c(SCC(=O)Nc2ccc(C(N)=O)cc2)nnc1-c1ccccn1,/,/,0,/,/,/,/,/
COCC#Cc1ccc([C@H]2[C@@H](CO)N3CCCCN(Cc4ccncc4)C[C@H]23)cc1,108*,14,/,4,106*,74,17,30
CCN(C[C@H]1N[C@H](CO)[C@H]1c1ccc(C2=CCCC2)cc1)C(=O)c1cccnc1,-13,10,/,1,/,/,/,/
CC(C(=O)O)N(c1ccc(Cl)cc1)S(C)(=O)=O (stereo not given),/,/,0,/,/,/,/,/
